In brackets after ≈: the same amount, converted by molar mass.
Assays:
[1] = AUC (0 to 4 hrs) in mouse at 50 mg/kg, po; format: ADME, organism-based; design: time < 4 hr, dose 50 mg/kg, route oral; settings: plasma
Method in brief: (§1)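 Oral dosing to female mice, three per dose group, at 50 and 200 mg/kg in PEG400/water (70:30). Plasma levels of the parent drug were measured at 0.5, 1 and 4 h.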

L2987 [2] = assay: Antitumor activity against human L2987 cells xenografted po dosed athymic mouse after 14 days; format: functional, organism-based
Method in brief: (§2)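 L2987 non-small cell lung tumors were grown as xenografts in athymic mice. Once tumors were established at 80–100 mm³, animals were dosed orally once daily for 14 consecutive days. Tumor growth was followed through dosing, and activity was expressed as percent tumor growth inhibition (%TGI).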

L2987 [3] = assay: Antitumor activity against human L2987 cells xenografted athymic mouse at 107 mg/kg/day, po after 14 days; format: functional; settings: L2987, 336 h, read-out: TGI; method in brief: as §2
Cytochrome P450 2C19 = Cytochrome P450 2C19 (Homo sapiens, UniProt P33261); assay: Inhibition of human CYP2C19; format: ADME
[4] = AUC (0 to 4 hrs) in mouse at 200 mg/kg, po; format: ADME, organism-based; design: time < 4 hr, dose 200 mg/kg, route oral; settings: plasma; method in brief: as §1
Cytochrome P450 2D6 = Cytochrome P450 2D6 (Homo sapiens, UniProt P10635); assay: Inhibition of human CYP2D6; format: ADME
Cytochrome P450 1A2 = target: T1, Cytochrome P450 1A2 (Homo sapiens, UniProt P05177); assay: Inhibition of human CYP1A2; format: ADME
T1 sequence (P05177 whole entry): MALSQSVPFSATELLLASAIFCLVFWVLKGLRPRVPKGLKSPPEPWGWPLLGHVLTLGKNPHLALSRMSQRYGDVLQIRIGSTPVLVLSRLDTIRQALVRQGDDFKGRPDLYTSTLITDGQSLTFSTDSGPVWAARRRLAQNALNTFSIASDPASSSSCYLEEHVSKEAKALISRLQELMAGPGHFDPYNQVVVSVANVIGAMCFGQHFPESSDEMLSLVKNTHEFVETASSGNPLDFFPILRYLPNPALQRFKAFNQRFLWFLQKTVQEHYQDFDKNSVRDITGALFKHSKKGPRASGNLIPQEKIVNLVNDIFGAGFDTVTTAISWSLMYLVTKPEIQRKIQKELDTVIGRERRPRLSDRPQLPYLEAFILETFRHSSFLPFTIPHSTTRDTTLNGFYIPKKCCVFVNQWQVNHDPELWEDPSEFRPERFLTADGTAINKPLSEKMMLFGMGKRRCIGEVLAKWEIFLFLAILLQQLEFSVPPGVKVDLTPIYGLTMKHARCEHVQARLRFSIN

[5] = Cmax in mouse at 200 mg/kg, po; format: ADME, organism-based; design: dose 200 mg/kg, route oral; settings: in vivo; method in brief: as §1
[6] = Aqueous solubility at pH 5.8; format: physicochemical
L2987 [7] = assay: Antitumor activity against human L2987 cells xenografted athymic mouse at 80 mg/kg/day, po after 14 days; format: functional; settings: L2987, 336 h, read-out: TGI; method in brief: as §2
[8] = Cmax in mouse at 50 mg/kg, po; format: ADME, organism-based; design: dose 50 mg/kg, route oral; settings: in vivo; method in brief: as §1
Cytochrome P450 2C9 = Cytochrome P450 2C9 (Homo sapiens, UniProt P11712); assay: Inhibition of human CYP2C9; format: ADME
[9] = Aqueous solubility at pH 6.5; format: physicochemical
Mus musculus = assay: Ratio of AUC (0 to 4 hrs) in mouse plasma at 200 mg/kg, po to AUC (0 to 4 hrs) in mouse plasma at 50 mg/kg, po; format: ADME, organism-based; settings: in vivo; method in brief: as §1
Cytochrome P450 3A4 [10] = target: T2, Cytochrome P450 3A4 (Homo sapiens, UniProt P08684); assay: Inhibition of human CYP3A4 using 7-benzyloxyresorufin; format: ADME
Cytochrome P450 3A4 [11] = target: T2, Cytochrome P450 3A4; assay: Inhibition of human CYP3A4 using 7-benzyl-trifluoromethyl coumarin; format: ADME

Chain of Cytochrome P450 2D6 (P10635 whole entry): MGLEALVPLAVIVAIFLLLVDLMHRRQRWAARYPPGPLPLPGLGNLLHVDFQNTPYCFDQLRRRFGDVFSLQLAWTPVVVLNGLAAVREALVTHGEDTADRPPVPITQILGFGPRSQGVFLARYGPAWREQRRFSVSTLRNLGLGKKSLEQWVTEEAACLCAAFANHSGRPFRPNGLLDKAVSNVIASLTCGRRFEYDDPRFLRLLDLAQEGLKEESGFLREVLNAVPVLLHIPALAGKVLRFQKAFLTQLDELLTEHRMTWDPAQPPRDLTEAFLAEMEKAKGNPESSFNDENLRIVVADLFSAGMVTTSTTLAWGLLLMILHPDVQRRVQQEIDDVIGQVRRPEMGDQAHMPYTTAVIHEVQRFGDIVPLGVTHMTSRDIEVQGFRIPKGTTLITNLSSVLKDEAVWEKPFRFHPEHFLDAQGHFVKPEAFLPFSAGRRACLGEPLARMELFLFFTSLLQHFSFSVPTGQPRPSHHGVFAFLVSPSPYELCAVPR
T2 sequence (P08684 whole entry): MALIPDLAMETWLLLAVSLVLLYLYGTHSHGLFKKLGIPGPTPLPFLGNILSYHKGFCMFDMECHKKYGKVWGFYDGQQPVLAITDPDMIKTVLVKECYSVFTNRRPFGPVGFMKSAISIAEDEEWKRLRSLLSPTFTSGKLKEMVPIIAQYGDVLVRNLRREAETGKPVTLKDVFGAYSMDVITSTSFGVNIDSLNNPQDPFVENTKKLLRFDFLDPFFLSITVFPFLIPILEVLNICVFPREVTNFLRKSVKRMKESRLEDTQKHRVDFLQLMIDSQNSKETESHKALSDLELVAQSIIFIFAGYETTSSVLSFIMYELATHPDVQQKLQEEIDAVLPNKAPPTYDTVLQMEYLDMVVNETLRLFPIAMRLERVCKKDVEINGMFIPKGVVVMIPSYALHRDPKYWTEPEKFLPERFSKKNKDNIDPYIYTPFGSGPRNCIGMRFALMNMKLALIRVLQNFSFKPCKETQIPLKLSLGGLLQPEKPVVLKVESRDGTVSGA
Chain of Cytochrome P450 2C19 (P33261 whole entry): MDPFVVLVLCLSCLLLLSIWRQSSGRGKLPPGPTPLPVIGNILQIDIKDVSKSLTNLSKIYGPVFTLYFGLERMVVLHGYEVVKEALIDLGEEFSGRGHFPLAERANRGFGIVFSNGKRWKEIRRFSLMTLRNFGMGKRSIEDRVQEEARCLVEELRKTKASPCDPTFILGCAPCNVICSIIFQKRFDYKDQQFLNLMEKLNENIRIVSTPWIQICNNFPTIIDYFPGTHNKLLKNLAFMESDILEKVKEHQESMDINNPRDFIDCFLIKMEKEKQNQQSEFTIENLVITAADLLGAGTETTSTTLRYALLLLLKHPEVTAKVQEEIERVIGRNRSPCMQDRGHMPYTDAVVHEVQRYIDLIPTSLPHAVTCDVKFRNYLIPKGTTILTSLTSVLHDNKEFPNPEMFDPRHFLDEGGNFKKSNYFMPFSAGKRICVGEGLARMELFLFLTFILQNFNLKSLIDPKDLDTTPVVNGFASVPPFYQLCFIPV
Chain of Cytochrome P450 2C9 (P11712 whole entry): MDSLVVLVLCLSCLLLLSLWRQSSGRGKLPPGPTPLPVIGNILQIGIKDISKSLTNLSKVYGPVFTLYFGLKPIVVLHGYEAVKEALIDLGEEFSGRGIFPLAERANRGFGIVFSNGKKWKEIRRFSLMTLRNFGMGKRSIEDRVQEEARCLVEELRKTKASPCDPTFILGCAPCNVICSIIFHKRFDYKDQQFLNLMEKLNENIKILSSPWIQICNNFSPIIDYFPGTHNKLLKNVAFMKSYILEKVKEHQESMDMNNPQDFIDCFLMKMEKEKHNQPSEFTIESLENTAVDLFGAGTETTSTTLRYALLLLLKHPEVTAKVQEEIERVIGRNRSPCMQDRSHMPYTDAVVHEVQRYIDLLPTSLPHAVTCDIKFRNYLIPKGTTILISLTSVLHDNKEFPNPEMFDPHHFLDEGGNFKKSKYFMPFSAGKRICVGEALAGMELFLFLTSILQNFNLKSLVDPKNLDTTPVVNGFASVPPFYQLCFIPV

Cc1cc2c(F)c(Oc3ncnn4cc(OC[C@@H](C)OC(=O)C(C)N)c(C)c34)ccc2[nH]1 (single isomer, unassigned; 8)
AUC(0-t) at 4 h [1]: 69 µM·h | Activity (L2987 [2]): Dose-dependent effect | inhibition in vivo at 107 mg/kg/day (L2987 [3]): 97% | IC50 (Cytochrome P450 2C19): 2100 nM | AUC(0-t) at 4 h [4]: 276 µM·h | IC50 (Cytochrome P450 2D6): 24000 nM | IC50 (Cytochrome P450 1A2): > 40000 nM | Cmax [5]: 78 µM | solubility [6]: 73 mg/mL (≈ 165 mM) | inhibition in vivo at 80 mg/kg/day (L2987 [7]): 85% | Cmax [8]: 21 µM | IC50 (Cytochrome P450 2C9): 9700 nM

Cc1cc2c(F)c(Oc3ncnn4cc(OC[C@@H](C)O)c(C)c34)ccc2[nH]1 [BRIVANIB]
AUC(0-t) at 4 h [1]: 45 µM·h | solubility [9]: < 0.001 mg/mL | IC50 (Cytochrome P450 2C19): > 40000 nM | AUC(0-t) at 4 h [4]: 52 µM·h | IC50 (Cytochrome P450 2D6): > 40000 nM | IC50 (Cytochrome P450 1A2): > 40000 nM | Cmax [5]: 14 µM | Cmax [8]: 12 µM | IC50 (Cytochrome P450 2C9): > 40000 nM

Cc1cc2c(F)c(Oc3ncnn4cc(OC[C@@H](C)OC(=O)C(N)CC(C)C)c(C)c34)ccc2[nH]1 (single isomer, unassigned)
AUC(0-t) at 4 h [1]: 113 µM·h | Ratio (Mus musculus): 4 | IC50 (Cytochrome P450 2C19): 1800 nM | AUC(0-t) at 4 h [4]: 451 µM·h | IC50 (Cytochrome P450 2D6): 24000 nM | IC50 (Cytochrome P450 1A2): 34000 nM | Cmax [5]: 152 µM | IC50 (Cytochrome P450 3A4 [10]): 370 nM | Cmax [8]: 31 µM | IC50 (Cytochrome P450 3A4 [11]): 95 nM | IC50 (Cytochrome P450 2C9): 2700 nM

Cc1cc2c(F)c(Oc3ncnn4cc(OC[C@@H](C)OC(=O)CN)c(C)c34)ccc2[nH]1
AUC(0-t) at 4 h [1]: 69 µM·h | Ratio (Mus musculus): 4.4 | IC50 (Cytochrome P450 2C19): 160 nM | AUC(0-t) at 4 h [4]: 303 µM·h | IC50 (Cytochrome P450 2D6): 12000 nM | IC50 (Cytochrome P450 1A2): 3700 nM | Cmax [5]: 126 µM | IC50 (Cytochrome P450 3A4 [10]): 310 nM | Cmax [8]: 21 µM | IC50 (Cytochrome P450 3A4 [11]): 160 nM | IC50 (Cytochrome P450 2C9): 63 nM

Cc1cc2c(F)c(Oc3ncnn4cc(OC[C@@H](C)OC(=O)C(C)(C)N)c(C)c34)ccc2[nH]1
AUC(0-t) at 4 h [1]: 46 µM·h | Ratio (Mus musculus): 4.6 | AUC(0-t) at 4 h [4]: 213 µM·h | Cmax [5]: 66 µM | Cmax [8]: 15 µM
